Experimental data as given in ChEMBL document CHEMBL1124235, “3-Phenoxypyridine 1-oxides as anticonvulsant agents” (1988).
Activity calls are given as the source filed them. No cut-off for these calls is given here.

How the values were obtained:
[1] = tested on: Mus musculus; experiment: Increase in spontaneous locomotion activity after intraperitoneal administration in mice at a dose of 30 mg/Kg; assay type: functional
Summary of the method: (§1)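 After ip injection, spontaneous locomotor activity was recorded automatically over a 1-h period beginning 20 min after dosing, with nine or more mice per dose group. Values are percent change from saline-treated mice.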

[2] = tested on: Mus musculus; experiment: Number of mice falling from an inverted wire mesh during a 1-min test period 20 min after ip administration at a dose of 30 mg/Kg in ataxia (inverted screen test); - denotes 'no animals fell'; assay type: functional, organism-based
Summary of the method: (§2)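 Mice were dosed ip and placed on an inverted wire mesh 20 min after injection, for a 1-min test. The number of mice that fell per dose group was counted, and a dash means none fell.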

[3] = tested on: Mus musculus; experiment: Dose at which mouse exhibited ataxia using the inverted screen procedure at 30 min post administration; assay type: functional
Summary of the method: (§3)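 Mice (n = 5 per dose) were scored 30 min after dosing at levels of 10, 30, 100, 300 or >300 mg/kg. They were placed on an inverted wire-mesh square, and impaired mice fall off.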

[4] = tested on: Mus musculus; experiment: Increase in spontaneous locomotion activity after intraperitoneal administration in mice at a dose of 100 mg/Kg; assay type: functional; summary of the method: as §1
[5] = tested on: Mus musculus; experiment: Number of mice falling from an inverted wire mesh during a 1-min test period 20 min after ip administration at a dose of 100 mg/Kg in ataxia (inverted screen test); 2/9; assay type: functional; summary of the method: as §2
[6] = tested on: Mus musculus; experiment: Number of mice falling from an inverted wire mesh during a 1-min test period 20 min after ip administration at a dose of 10 mg/Kg in ataxia (inverted screen test); - denotes 'no animals fell'; assay type: functional, organism-based; summary of the method: as §2
[7] = tested on: Mus musculus; experiment: Dose required to protect Mice against tonic extension produced by maximal electroshock (MES) at 30 min post administration; assay type: functional; details: 0.5 h, read-out: MED
Summary of the method: (§4)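 Male Swiss-Webster mice (25–32 g), with food and water before testing, were dosed ip, the compound being in water or suspended in 0.29% Methocel. Doses were counted as free base, at levels of 10, 30, 100, 300 or >300 mg/kg, with n = 5. At 30 min, 90 mA, 1 ms monophasic pulses at 100 Hz were given through ear clips for 0.2 s. Value is the lowest dose protecting ≥2 mice from tonic hind-limb extension.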

[8] = tested on: Mus musculus; experiment: Increase in spontaneous locomotion activity after intraperitoneal administration in mice at a dose of 10 mg/Kg; assay type: functional; summary of the method: as §1
[9] = tested on: Mus musculus; experiment: Number of mice falling from an inverted wire mesh during a 1-min test period 20 min after ip administration at a dose of 30 mg/Kg in ataxia (inverted screen test); 1/9; assay type: functional; summary of the method: as §2
[10] = tested on: Mus musculus; experiment: Number of mice falling from an inverted wire mesh during a 1-min test period 20 min after ip administration at a dose of 100 mg/Kg in ataxia (inverted screen test); - denotes 'no animals fell'; assay type: functional, organism-based; summary of the method: as §2
[11] = tested on: Mus musculus; experiment: Number of mice falling from an inverted wire mesh during a 1-min test period 20 min after ip administration at a dose of 10 mg/Kg in ataxia (inverted screen test ); - denotes 'no animals fell'; assay type: functional, organism-based; summary of the method: as §2
[12] = tested on: Mus musculus; experiment: Number of mice falling from an inverted wire mesh during a 1-min test period 20 min after ip administration at given dose in ataxia (inverted screen test) at 40 mg/kg; - denotes 'no animals fell'; assay type: functional, organism-based; design: dose 40 mg/kg; summary of the method: as §2
[13] = tested on: Mus musculus; experiment: Number of mice falling from an inverted wire mesh during a 1-min test period 20 min after ip administration at given dose in ataxia (inverted screen test) at 10 mg/kg; - denotes 'no animals fell'; assay type: functional, organism-based; design: dose 10 mg/kg; summary of the method: as §2
[14] = tested on: Mus musculus; experiment: Increase in spontaneous locomotion activity after intraperitoneal administration in mice at 10 mg/kg; no change; assay type: functional, organism-based; design: dose 10 mg/kg; summary of the method: as §1
[15] = tested on: Mus musculus; experiment: Increase in spontaneous locomotion activity after intraperitoneal administration in mice; 40 mg/kg; assay type: functional; summary of the method: as §1
[16] = tested on: Mus musculus; experiment: Number of mice falling from an inverted wire mesh during a 1-min test period 20 min after ip administration at given dose in ataxia (inverted screen test) at 100 mg/kg; - denotes 'no animals fell'; assay type: functional, organism-based; design: dose 100 mg/kg; summary of the method: as §2
[17] = tested on: Mus musculus; experiment: Number of mice falling from an inverted wire mesh during a 1-min test period 20 min after ip administration at given dose in ataxia (inverted screen test) at 20 mg/kg; - denotes 'no animals fell'; assay type: functional, organism-based; design: dose 20 mg/kg; summary of the method: as §2
[18] = tested on: Mus musculus; experiment: Increase in spontaneous locomotion activity after intraperitoneal administration in mice at 20 mg/kg; assay type: functional; summary of the method: as §1
[19] = tested on: Mus musculus; experiment: Increase in spontaneous locomotion activity after intraperitoneal administration in mice; at 100 mg/kg; assay type: functional; summary of the method: as §1
[20] = tested on: Mus musculus; experiment: Number of mice falling from an inverted wire mesh during a 1-min test period 20 min after ip administration at a dose of 20 mg/Kg in ataxia (inverted screen test); 1/12; assay type: functional; summary of the method: as §2
[21] = tested on: Mus musculus; experiment: Increase in spontaneous locomotion activity after intraperitoneal administration in mice at a dose of 20 mg/Kg; assay type: functional; summary of the method: as §1
[22] = tested on: Mus musculus; experiment: Ataxia produced by rotarod ataxia test (ROT) in mouse by ip administration at 0.5 hr post dosing
[23] = tested on: Mus musculus; experiment: Increase in spontaneous locomotion activity after intraperitoneal administration in mice at a dose of 5 mg/Kg; assay type: functional; summary of the method: as §1
[24] = tested on: Mus musculus; experiment: Anticonvulsant activity by maximal electroshock test(MES) in mouse by ip administration at 0.5 hr postdosing
[25] = tested on: Rattus norvegicus; experiment: Anticonvulsant activity by maximal electroshock test(MES) in rat by po administration at 1 hr postdosing; assay type: functional
[26] = tested on: Mus musculus; experiment: Number of mice falling from an inverted wire mesh during a 1-min test period 20 min after ip administration at a dose of 40 mg/Kg in ataxia (inverted screen test); 1/12; assay type: functional; summary of the method: as §2
[27] = tested on: Mus musculus; experiment: Number of mice falling from an inverted wire mesh during a 1-min test period 20 min after ip administration at a dose of 60 mg/Kg in ataxia (inverted screen test); 6/12; assay type: functional; summary of the method: as §2
[28] = tested on: Mus musculus; experiment: Anticonvulsant activity by maximal electroshock test(MES) in mouse by po administration at 0.5 hr postdosing
[29] = tested on: Mus musculus; experiment: Increase in spontaneous locomotion activity after intraperitoneal administration in mice at a dose of 60 mg/kg; assay type: functional; summary of the method: as §1
[30] = tested on: Rattus norvegicus; experiment: Ataxia produced by […] in rat by po administration at 1 hr post dosing; assay type: functional
Summary of the method: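 Rats were dosed orally and checked 1.0 h afterwards. Ataxia was judged by visual (subjective) observation, not by rotarod. ED50 was calculated by probit analysis of quantal data from four dose groups of eight rats each, with 95% confidence intervals.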

[31] = tested on: Mus musculus; experiment: Ataxia produced by rotarod ataxia test (ROT) in mouse by po administration at 0.5 hr post dosing
[32] = tested on: Mus musculus; experiment: Increase in spontaneous locomotion activity after intraperitoneal administration in mice at a dose of 40 mg/kg; assay type: functional; summary of the method: as §1
[33] = tested on: Mus musculus; experiment: Number of mice falling from an inverted wire mesh during a 1-min test period 20 min after ip administration at a dose of 100 mg/Kg in ataxia (inverted screen test); 3/9; assay type: functional; summary of the method: as §2
[34] = tested on: Mus musculus; experiment: Dose at which mouse exhibited ataxia using the inverted screen procedure at 30 min post administration.; assay type: functional; summary of the method: as §3
[35] = tested on: Mus musculus; experiment: Dose required to protect Mice against tonic extension produced by maximal electroshock (MES) at 30 min post administration.; assay type: functional; details: 0.5 h, read-out: MED; summary of the method: as §4

Cc1c(Oc2ccccc2)ccc[n+]1[O-]
Change [1]: 25% | Activity [2]: Not toxic | MAD [3]: 300 mg/kg | Change [4]: 184% | Activity [5]: 2 | Activity [6]: Not toxic | minimal effective dose [7]: 300 mg/kg | Change [8]: 48%

O=Cc1cc[n+]([O-])cc1Oc1ccccc1
MAD [3]: >300 mg/kg | minimal effective dose [7]: 300 mg/kg

c1ccc2c(c1)Cc1ccncc1O2
MAD [3]: 300 mg/kg | minimal effective dose [7]: 100 mg/kg

CC(C)c1cc[n+]([O-])cc1Oc1ccccc1
MAD [3]: 100 mg/kg | minimal effective dose [7]: 30 mg/kg

[O-][n+]1ccc(CO)c(Oc2ccccc2)c1
MAD [3]: 30 mg/kg | minimal effective dose [7]: 300 mg/kg

O=C(O)c1cc[n+]([O-])cc1Oc1ccccc1
MAD [3]: >300 mg/kg | minimal effective dose [7]: > 300 mg/kg

OCc1ccncc1Oc1ccccc1
MAD [3]: 300 mg/kg | minimal effective dose [7]: 300 mg/kg

[O-][n+]1cccc(Oc2ccccc2)c1
Change [1]: 45% | MAD [3]: 300 mg/kg | Activity [9]: 1 | Change [4]: 122% | Activity [10]: Not toxic | Activity [11]: Not toxic | minimal effective dose [7]: 100 mg/kg | Change [8]: 19%

CC(C)(C)c1cc[n+]([O-])cc1Oc1ccccc1
MAD [3]: 100 mg/kg | minimal effective dose [7]: 30 mg/kg

Cc1cc(Oc2ccccc2)c[n+]([O-])c1
Change [1]: 186% | Activity [2]: Not toxic | MAD [3]: 300 mg/kg | Change [4]: 228% | Activity [10]: Not toxic | Activity [6]: Not toxic | minimal effective dose [7]: 100 mg/kg | Change [8]: 87%

O=S(=O)(O)O.c1ccc(Oc2cccnc2)cc1
Activity [12]: Not toxic | Activity [13]: Not toxic | Activity [14]: inactive | MAD [3]: 300 mg/kg | Change [15]: 53% | Activity [16]: Not toxic | Activity [17]: Not toxic | minimal effective dose [7]: 100 mg/kg | Change [18]: 28% | Change [19]: 15%

COc1ccc(Oc2c[n+]([O-])ccc2C)cc1
MAD [3]: 300 mg/kg | minimal effective dose [7]: 300 mg/kg

N#Cc1cc[n+]([O-])cc1Oc1ccccc1
MAD [3]: 300 mg/kg | minimal effective dose [7]: 300 mg/kg

O=c1c2ccccc2oc2c[n+]([O-])ccc12
MAD [3]: 300 mg/kg | minimal effective dose [7]: > 300 mg/kg

Cc1cc[n+]([O-])cc1Oc1ccccc1
Activity [20]: 1 | Change [21]: 75% | ED50 [22]: 76 mg/kg | Change [23]: 12% | ED50 [24]: 23 mg/kg | ED50 [25]: 11 mg/kg | Activity [26]: 1 | MAD [3]: 100 mg/kg | Activity [27]: 6 | ED50 [28]: 85 mg/kg | Activity [6]: Not toxic | minimal effective dose [7]: 30 mg/kg | Change [29]: 63% | ED50 [30]: 75 mg/kg | ED50 [31]: 300 mg/kg | Change [32]: 92% | Change [8]: 55%

[O-][n+]1ccc(C2CCCCC2)c(Oc2ccccc2)c1
MAD [3]: 300 mg/kg | minimal effective dose [7]: > 300 mg/kg

Cc1cc[n+]([O-])cc1Oc1ccc(Cl)cc1
MAD [3]: 100 mg/kg | minimal effective dose [7]: 100 mg/kg

Cc1ccc(Oc2ccccc2)c[n+]1[O-]
Change [1]: 96% | Activity [2]: Not toxic | Change [4]: 134% | Activity [33]: 3 | Activity [6]: Not toxic | MAD [34]: 300 mg/kg | minimal effective dose [35]: 100 mg/kg | Change [8]: 32%

CCc1cc[n+]([O-])cc1Oc1ccccc1
MAD [3]: 100 mg/kg | minimal effective dose [7]: 30 mg/kg

[O-][n+]1ccc(Cl)c(Oc2ccccc2)c1
MAD [3]: 300 mg/kg | minimal effective dose [7]: > 300 mg/kg

Cc1ccc(Oc2c[n+]([O-])ccc2C)cc1
MAD [3]: 300 mg/kg | minimal effective dose [7]: 300 mg/kg
